For series [1], the target named is T1, SpyCas9 (Streptococcus pyogenes serotype M1, UniProt Q99ZW2). The series can be described thus: biochemical. The settings on record: for IC50: Spy Cas9; for activity on Cas9 (structure–activity relationship of pamoic acid): SpyCas9, standard assay conditions.
In series [2] the target is T2, SauCas9 (Staphylococcus aureus, UniProt J7RUA5).
T2 sequence (J7RUA5 1-1053): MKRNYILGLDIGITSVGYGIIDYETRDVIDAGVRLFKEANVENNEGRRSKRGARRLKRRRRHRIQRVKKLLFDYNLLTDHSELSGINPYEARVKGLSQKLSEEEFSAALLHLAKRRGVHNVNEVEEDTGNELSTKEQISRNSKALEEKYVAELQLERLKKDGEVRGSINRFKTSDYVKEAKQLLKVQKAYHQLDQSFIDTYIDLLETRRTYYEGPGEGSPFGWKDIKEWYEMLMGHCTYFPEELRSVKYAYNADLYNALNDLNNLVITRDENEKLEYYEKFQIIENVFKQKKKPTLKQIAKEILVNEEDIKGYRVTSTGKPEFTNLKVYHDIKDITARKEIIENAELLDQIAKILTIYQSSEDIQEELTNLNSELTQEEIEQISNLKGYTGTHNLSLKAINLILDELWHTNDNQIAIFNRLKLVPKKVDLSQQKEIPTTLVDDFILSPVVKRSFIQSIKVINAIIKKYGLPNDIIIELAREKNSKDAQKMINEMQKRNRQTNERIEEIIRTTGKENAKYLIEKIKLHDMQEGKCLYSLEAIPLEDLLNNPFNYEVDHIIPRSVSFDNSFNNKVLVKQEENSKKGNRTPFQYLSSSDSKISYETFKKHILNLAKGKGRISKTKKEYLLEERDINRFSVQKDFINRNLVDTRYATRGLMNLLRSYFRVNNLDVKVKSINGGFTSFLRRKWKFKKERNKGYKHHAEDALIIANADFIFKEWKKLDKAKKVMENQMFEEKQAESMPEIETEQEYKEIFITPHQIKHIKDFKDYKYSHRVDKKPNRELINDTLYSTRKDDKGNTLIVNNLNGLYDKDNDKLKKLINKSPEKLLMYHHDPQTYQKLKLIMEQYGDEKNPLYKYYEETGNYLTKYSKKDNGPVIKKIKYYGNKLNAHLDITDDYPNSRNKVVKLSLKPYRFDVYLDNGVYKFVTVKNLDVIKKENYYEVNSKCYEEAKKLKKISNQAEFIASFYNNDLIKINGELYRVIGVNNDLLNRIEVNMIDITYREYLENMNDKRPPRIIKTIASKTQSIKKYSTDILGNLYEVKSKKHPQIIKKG
The series can be described thus: In vitro purified enzyme activity assay for SauCas9. It is filed as biochemical. The settings on record: IC50, in vitro purified enzyme assay, Sau Cas9.

Series [3] addresses T1, SpyCas9. Put plainly: Two-plasmid-based bacterial survival assay. It is filed as cell-based. Particulars: IC50, bacteria-based assay, Spy Cas9; bacterial survival assay using pCas and pTarget-sgSSEA plasmids, E. coli MG1655. In outline: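 E. coli MG1655 competent cells carrying pCas (SpyCas9) electroporated with pTarget-sgSSEA, or the pT-sgControl plasmid as reference. Test compound added to the electroporated bacteria for 1.5 h at 32 °C, then plated on LB with kanamycin and spectinomycin and incubated overnight. Colonies counted and expressed as a percentage of the compound-treated sgControl strain at the same concentration (100%).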

For series [4], the target named is T1, SpyCas9. It is filed as cell-based. Put shortly: (§1)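 MG1655 competent cells carrying pCas (SpyCas9 or SauCas9) were electroporated with 300 ng pTarget-sgSSEA (867 bp) or its Sau version, which carries an 867-bp homologous recombination repair template. Test compound was added to 700 μl LB right after electroporation, held 1.5 h at 32 °C, then plated on LB agar with 100 μg/ml kanamycin and 100 μg/ml spectinomycin. The SSEA site was genotyped by PCR.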

Series [5] concerns the target T2, SauCas9. It is filed as cell-based. Put shortly: as §1
The target in series [6] is T1, SpyCas9. Put plainly: Surface plasmon resonance assay. It is filed as binding. Put shortly:
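His-tagged SpyCas9, Ni–NTA purified and imidazole-eluted, amine-coupled to a CM5 chip at 100 μg/ml. Test compounds were diluted in 1× PBST to a series of concentrations and injected at 30 μl/min, with 120 s association and 120 s dissociation. Equilibrium KD was fitted from the response curves.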
Background: Surface plasmon resonance follows binding to a sensor surface in real time, without labels.

Another series addresses FnoCas12a (Francisella tularensis subsp. novicida, UniProt A0Q7Q2). It is filed as biochemical.
For the next series, the system named is LbaCas12a. The series can be described thus: LbaCas12a activity assay. Particulars: complete inhibition refers to 50 μM or above. It is filed as biochemical, Lachnospiraceae bacterium.
A further series concerns E. coli MG1655. The series can be described thus: Toxicity to bacteria in the two-plasmid-based bacterial survival assay. Particulars: for toxicity to E. coli: MG1655, bacterial survival assay. It is filed as cell-based. Put shortly: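 MG1655 pCas-competent cells were electroporated with pT-sgControl. Test compound was added to 700 μl LB immediately afterwards and incubated 1.5 h at 32 °C, then plated on LB agar with kanamycin and spectinomycin (100 μg/ml each). Colonies were counted after overnight incubation; biological replicates n = 3.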

The conditions of series [7]: in humans; cited from earlier work.
For series [8], the system named is SpyCas9. The series can be described thus: biochemical. More on the design: species or system Streptococcus pyogenes.
For series [9], the target named is T1, SpyCas9. The series can be described thus: GFP-disruption assay in HEK293FT cells. The format is cell-based.
Series [10] deals with T1, SpyCas9. It is filed as cell-based. In outline:
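HEK293FT cells, ~2 × 10^5 per well, were seeded 1 day before transfection (Lipofectamine 3000) with 1 μg PX459-SpyCas9-sgCOSMC, -sgEMX1 or -sgControl. Test compound was added 0 or 6 h post-transfection, and cells were kept 24 h at 37 °C, then selected with 2.5 μg/ml puromycin for 36–48 h. Target loci were PCR-amplified, Sanger-sequenced and scored by TIDE.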
The source holds these as a separate data set.

The target of series [11] is T2, SauCas9. The series can be described thus: SauCas9-mediated genome editing of COSMC in HEK293FT cells, TIDE analysis. It is filed as cell-based. In outline: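 HEK293FT wt cells were co-transfected (Lipofectamine 3000) with 1 μg miniCMV-SaCas9 and 1 μg pGL3 carrying sgCOSMC-Sau or sgControl. Test compound was added right after transfection for 24 h, followed by 2.5 μg/ml puromycin selection. The COSMC locus was PCR-amplified (40 cycles), Sanger-sequenced, and editing efficiency was obtained by TIDE analysis.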

A further series has as its target BE4 base editor (Streptococcus pyogenes, UniProt Q99ZW2, D10A). Put plainly: BE4-mediated base editing of EMX1 in HEK293FT cells, EditR analysis. It is filed as cell-based.
For series [12], the system named is SpyCas9-mediated genome editing of PCSK9. The series can be described thus: SpyCas9-mediated anti-PCSK9 mouse model by hydrodynamic injection. It is filed as in vivo, BALB/c mice. Particulars: for plasma total cholesterol restored to the level of the control: 3rd blood collection. Put shortly: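 On days 1, 4 and 7, 90 μg PX459-SpyCas9-sgPCSK9 or -sgControl in 2 ml saline was injected hydrodynamically into the tail vein over 5–8 s. Orbital blood (~100 μl) was taken days 2, 5 and 8, and heparin plasma (20 μl) was assayed by PCSK9 ELISA.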

The mark [13] stands for this setting: IC50, in vitro purified enzyme assay, linear substrates (87 bp oligonucleotide or 2.5 kb linear DNA).
Where [14] appears, read: IC50, in vitro purified enzyme assay, supercoil (circular) plasmid substrate pcDNA3.1/CT-GFP.
Where [15] appears, read: linear substrates (87 bp oligonucleotide).
Where [16] appears, read: supercoil (circular) plasmid substrate.

Like-named read-outs stand apart in the source and are kept apart here.

Here are results for eight compounds from publication PMC11951523 (Genome Biology, 2025).

What is called IC50 is the concentration needed to halve the response being measured. The Kd is a measure of binding affinity in units of concentration. For `COc1cccc2c1C(=O)c1c(O)c3c(c(O)c1C2=O)C[C@@](O)(C(=O)CO)C[C@@H]3O[C@H]1C[C@H](N)[C@@H](O)[C@H](C)O1` [Epirubicin], the IC50 against SpyCas9 [1] (setting [13]) fell in the range of 2 to 5 µM; against SpyCas9 [1] (setting [14]), 2 to 5 µM; against SauCas9 [2] (setting [15]) it was 6.25 to 12.5 µM; against SauCas9 [2] (setting [16]), 3.13 to 6.25 µM; at SpyCas9 [3], 3.13 to 6.25 µM; on SpyCas9 [4], 6.25 to 12.5 µM. In addition, the IC50 on SauCas9 [5] is roughly 6.25 µM. Further, the Kd at SpyCas9 [6] is greater than 1000 µM. Further, the “effect on the activity of FnoCas12a” value at FnoCas12a is reported as “completely inhibit”. Moreover, the “effect on the activity of LbaCas12a” value with LbaCas12a is “completely inhibit”. The “toxicity to electroporated bacteria” value in the series with E. coli MG1655 (at a concentration of 50 μM) is given as “significant toxicity”. In addition, the “site of metabolism / elimination” value in [7] was “mainly metabolized in human liver”.

On to `CC1(C)[C@@H](OC(=O)CCC(=O)O)CC[C@]2(C)[C@H]3C(=O)C=C4[C@@H]5C[C@@](C)(C(=O)O)CC[C@]5(C)CC[C@@]4(C)[C@]3(C)CC[C@@H]12` [Carbenoxolone], for which the IC50 against SpyCas9 [1] (setting [13]) is 5 to 10 µM; against SpyCas9 [1] (setting [14]) it was roughly 100 µM; at SauCas9 [2] (setting [15]), 25 to 50 µM; on SauCas9 [2] (setting [16]) it was 100 to 200 µM; on SpyCas9 [3] it was roughly 200 µM; against SpyCas9 [4], 50 to 100 µM. Besides, the IC50 was 100 to 200 µM against SauCas9 [5]; 10 to 20 µM against SpyCas9 [9]; 20 to 50 µM against SpyCas9 [10]; 20 to 50 µM against SauCas9 [11]; 20 to 50 µM on BE4 base editor. Moreover, the “effect of mutation of catalytic residues D10 or H840 on the IC50” value in the series on SpyCas9 [8] was “did not affect”. In addition, the “effect on the activity of FnoCas12a” value on FnoCas12a is “inactive to or weakly inhibited”. Further, the “effect on the activity of LbaCas12a” value in the series on LbaCas12a is “inactive to or weakly inhibited”. In [12] (160 mg/kg), the “effect on the basal level of PCSK9 in vehicle-treated (sgControl) mice” value is “did not interfere”. In addition, in [12] (160 mg/kg), the “plasma total cholesterol restored to the level of the control” value was “largely restored”. Moreover, the “preventive effect on loss of plasma PCSK9” value in series [12] (high doses of 80 or 160 mg/kg, 2nd or 3rd treatment cycle) is listed as “strong preventive effects”. Moreover, the “toxicity to E. coli” value with E. coli MG1655 was “did not appear to be much toxic”.

With `Nc1ccc(O)c(C(=O)O)c1` [5-aminosalicylic acid], the “activity on Cas9 (structure–activity relationship of pamoic acid)” value (from here on “activity on Cas9”) on SpyCas9 [1] is “inactive”.

Consider `O=C(O)c1ccccc1O` [Salicylic acid, salicylic acid], for which, on SpyCas9 [1], the “activity on Cas9” value was “inactive”.

In the case of `O=C(O)c1cc(/N=N/c2ccc(O)c(C(=O)O)c2)ccc1O` [Olsalazine, olsalazine], the “activity on Cas9” value at SpyCas9 [1] was “inactive”.

Turning to `OCCOCCN1CCN(C(c2ccccc2)c2ccc(Cl)cc2)CC1` (stereo not shown) [Hydroxyzine pamoate], the results for the IC50 at SpyCas9 [1] (setting [13]) and against SpyCas9 [1] (setting [14]) were 20 to 50 µM and greater than 200 µM, respectively.

For the compound `CN1CCCN=C1/C=C/c1cccc(O)c1` [Oxantel pamoate], the IC50 on SpyCas9 [1] (read-out: IC50, in vitro purified enzyme assay, supercoil (circular) plasmid substrate pcDNA3.1/CT-GFP) was greater than 200 µM.

For the compound `O=C(O)c1cc2ccccc2c(Cc2c(O)c(C(=O)O)cc3ccccc23)c1O` [Pamoic acid], the IC50 is 10 to 20 µM against SpyCas9 [1] (setting [13]); 400 to 600 µM at SpyCas9 [1] (setting [14]); 25 to 50 µM against SauCas9 [2] (setting [15]); 500 to 1000 µM at SauCas9 [2] (setting [16]); 200 to 400 µM at SpyCas9 [3]; roughly 400 µM on SpyCas9 [4]. In addition, the IC50 is 250 to 500 µM against SauCas9 [5]; 20 to 50 µM on SpyCas9 [9]; 20 to 50 µM on SpyCas9 [10]; 20 to 50 µM against SauCas9 [11]; roughly 50 µM at BE4 base editor. Further, the “effect of mutation of catalytic residues D10 or H840 on the IC50” value in the series with SpyCas9 [8] was “did not affect”. Besides, the “effect on the activity of FnoCas12a” value on FnoCas12a was “inactive to or weakly inhibited”. Further, the “effect on the activity of LbaCas12a” value with LbaCas12a is “inactive to or weakly inhibited”. Moreover, the “plasma total cholesterol restored to the level of the control” value in series [12] (80 mg/kg) and in [12] (160 mg/kg) was “largely restored” throughout. In addition, in series [12] (160 mg/kg), the “effect on the basal level of PCSK9 in vehicle-treated (sgControl) mice” value is “did not interfere”. The “restoration of plasma PCSK9 level” value in series [12] (80 or 160 mg/kg intraperitoneal, 1st, 2nd, or 3rd treatment cycle) is recorded as “completely restore”. Also, the “dose from which a dose-dependent preventative effect on plasma PCSK9 starts” value in series [12] (intraperitoneal) is recorded as no less than 20 mg/kg. For the same compound, the “effect on PCSK9 allele modifications in liver (NGS)” value in series [12] (medium dose of 40 mg/kg) is “largely reduced but not totally prevented”. Moreover, in the series with E. coli MG1655, the “toxicity to E. coli” value is recorded as “did not appear to be much toxic”. In addition, the “site of metabolism / elimination” value in series [7] is recorded as “mainly metabolized in human liver”.
